Laboratory results as given in ChEMBL document CHEMBL4665829, “Synthesis, Structure-Activity Relationship, and Antimalarial Efficacy of 6-Chloro-2-arylvinylquinolines” (J Med Chem, 2020).
Activity calls are given as the source filed them. The rule behind the calls is not given here.

What was measured:
Plasmodium falciparum [1] = assay: Antiplasmodial activity against synchronized chloroquine-resistant Plasmodium falciparum Dd2 reduction in microbial growth 5 times of EC50 treated with compound at 6 to 30 hrs post infection measured after 12 hrs by YOYO-1 staining-based flow cytometric analysis; format: functional, organism-based
Outline: (§1)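 Dd2 cultures tightly synchronized by magnetic separation and sorbitol were dosed at 5 × EC50 at 6, 18, 30 or 42 h post-invasion. Controls: DHA 50 nM, atovaquone 6.6 nM, DMSO 0.1%. Sampled every 12 h for Giemsa thin smears and for flow cytometry: glutaraldehyde/paraformaldehyde fixation, Triton permeabilization, RNAse, 500 nM YOYO-1, 500,000 events/sample. Three independent biological replicates.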

[2] = Toxicity in BALB/c mouse infected with Plasmodium berghei ANKA expressing luciferase assessed as reduction in weight at 25 to 100 mg/kg, po for 4 days measured up to 30 days; format: organism-based; conditions: in vivo, 96 h, dose 25-100 mg/kg, time 4 day
Outline: (§2)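 Female BALB/c mice (10 weeks, ~20 g), five per group, were inoculated i.p. with 10⁶ P. berghei ANKA 676m1cl1-parasitized RBC. Oral gavage in 2% methylcellulose/0.5% Tween 80, once daily for 4 days starting 4 h post-infection, against a vehicle control. Tail-blood Giemsa smears from day 4. Signs and body weight were followed. Sacrifice at 40% parasitemia; cure meant a negative smear at day 30. Kaplan–Meier, log-rank.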

Plasmodium falciparum [3] = assay: Antiplasmodial activity against synchronous gametocyte late stage of Plasmodium falciparum 3D7 harboring luc7 incubated for 72 hrs by ONE-Glo luciferase assay; format: functional, organism-based; conditions: 3D7, 72 h
Outline: (§3)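 Gametocytes of P. falciparum 3D7 luc7 induced by nutrient starvation, cultured in heparin medium to remove asexual stages, Percoll-purified as early (II–III) or late (IV–V) stage. 50,000 gametocytes/well exposed 72 h to a 19-point gradient, 0.038 nM–10 μM. ONE-Glo luciferase read after 5 min. EC50 by nonlinear curve fit; three experiments.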

[4] = Selectivity index, ratio of EC50 for cytotoxicity against human HepG2 cells to antiplasmodial activity against chloroquine-resistant Plasmodium falciparum Dd2; format: toxicity, cell-based; conditions: read-out: Ratio EC50
Plasmodium falciparum [5] = assay: Antiplasmodial activity against synchronized chloroquine-resistant Plasmodium falciparum Dd2 reduction in microbial growth at 5 times of EC50 treated with compound at 42 hrs post infection measured after 12 hrs by Giemsa staining-based microscopic analysis; format: functional, organism-based; outline: as §1
[6] = Resistant index, ratio of EC50 for antiplasmodial activity against chloroquine-resistant Plasmodium falciparum Dd2 to antiplasmodial activity against chloroquine-sensitive Plasmodium falciparum 3D7; format: functional
Hemozoin = assay: Inhibition of beta-hematin formation at 12.5 to 200 uM after 16 hrs by inverted microscopic analysis; conditions: dose microM 12.5-200, time 16.0 hrs
Outline: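 Hemin (2 mM stock in 0.1 M NaOH; 100 μM final), propionate buffer pH 5.2 and sonicated phosphatidylcholine were incubated with a compound concentration series for 16 h at 37 °C with gentle shaking. Crystals were imaged by inverted microscope before quenching with 7.5% SDS in bicarbonate, pH 9.1. Free hemin was measured at 405 nm against a 0–16 μM calibration. Three independent experiments.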

Plasmodium falciparum [7] = assay: Antiplasmodial activity against synchronized chloroquine-resistant Plasmodium falciparum Dd2 reduction in microbial growth 5 times of EC50 treated with compound at 6 to 30 hrs post infection measured after 12 hrs by Giemsa staining-based microscopic analysis; format: functional, organism-based; outline: as §1
[8] = Toxicity in BALB/c mouse infected with Plasmodium berghei ANKA expressing luciferase assessed as hypotrichosis at 25 to 100 mg/kg, po for 4 days measured up to 30 days; format: organism-based; conditions: in vivo, 96 h, dose 25-100 mg/kg, time 4 day; outline: as §2
Plasmodium berghei [9] = assay: Antiplasmodial activity against Plasmodium berghei ANKA expressing luciferase infected in BALB/c mouse assessed as mean survival days at 100 mg/kg, po for 4 days using monophosphate salt form of compound (reference value: 8 day); format: functional; conditions: time 4 day
Plasmodium falciparum [10] = assay: Antiplasmodial activity against synchronized chloroquine-resistant Plasmodium falciparum Dd2 reduction in microbial growth 5 times of EC50 treated with compound at 42 hrs post infection measured after 12 hrs by YOYO-1 staining-based flow cytometric analysis; format: functional, organism-based; outline: as §1
[11] = Toxicity in BALB/c mouse infected with Plasmodium berghei ANKA expressing luciferase assessed as hunched posture at 25 to 100 mg/kg, po for 4 days measured up to 30 days; format: organism-based; conditions: in vivo, 96 h, dose 25-100 mg/kg, time 4 day; outline: as §2
Plasmodium berghei [12] = assay: Antiplasmodial activity against Plasmodium berghei ANKA expressing luciferase infected in Swiss Webster mouse at 100 mg/kg, po for 5 days using monophosphate salt form of compound by luminescence based assay; format: functional, organism-based; conditions: time 5.0 day
Outline: (§4)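 Female Swiss Webster mice got 10³ RBC infected with luciferase-expressing P. berghei ANKA. From 48 h post-infection, groups of five were gavaged once daily for 5 days in 2% methylcellulose/0.5% Tween 80, against a vehicle control. On day 7, mice received 150 mg/kg D-luciferin in PBS, and bioluminescence was imaged by IVIS as a measure of parasite load.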

Plasmodium falciparum [13] = assay: Antiplasmodial activity against chloroquine-resistant Plasmodium falciparum Dd2 infected in human erythrocytes assessed as reduction in microbial growth after 72 hrs by SYBR green I staining based fluorescence assay; format: functional, organism-based; conditions: Dd2, Erythrocyte
Outline: (§5)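 SYBR Green I assay: twofold serial dilutions on P. falciparum cultures at 1% parasitemia, 1% hematocrit, 37 °C, 5% CO₂, 72 h, max 0.1% DMSO. DMSO and CQ as growth and inhibition controls. Plates frozen at −80 °C, thawed, lysed in Tris/saponin/EDTA/Triton buffer with 0.01% SYBR Green I, 1 h dark at room temperature. Fluorescence read at 485 ex/530 em. EC50 by nonlinear dose–response fit.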

Plasmodium falciparum [14] = assay: Induction of morphological changes in chloroquine-resistant Plasmodium falciparum Dd2 assessed as appearance of membrane-bound structure at 5 times of EC50 measured after 1.5 to 12 hrs by TEM analysis; format: functional, organism-based; conditions: time hrs 1.5-12
Outline: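 Fixed in 2% paraformaldehyde/2.5% glutaraldehyde in cacodylate pH 7.4, post-fixed in 1% OsO₄, en bloc 1% uranyl acetate, ethanol-dehydrated, Eponate-embedded. 95 nm sections stained with uranyl acetate/lead citrate for TEM.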

Plasmodium falciparum [15] = assay: Antiplasmodial activity against synchronous gametocyte early stage of Plasmodium falciparum 3D7 harboring luc7 incubated for 72 hrs by ONE-Glo luciferase assay; format: functional, organism-based; conditions: 3D7, 72 h; outline: as §3
Plasmodium falciparum [16] = assay: Parasiticidal activity against chloroquine-resistant Plasmodium falciparum Dd2 infected in RBC assessed as reduction in parasitemia at 5 times of EC50 incubated for 6 to 48 hrs followed by compound washout and then incubated for 96 hrs by Giemsa staining based microscopic analysis; format: functional, organism-based; conditions: time hrs 6-48
Outline: (§6)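 Controls: 0.15% DMSO, DHA 50 nM, atovaquone 6.6 nM. Drug removed by three RPMI washes, then parasitemia followed daily for 96 h by Giemsa thin smears. Three independent biological replicates.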

Plasmodium berghei [17] = assay: Antiplasmodial activity against Plasmodium berghei ANKA expressing luciferase infected in Swiss Webster mouse at 25 mg/kg, po for 5 days using monophosphate salt form of compound by luminescence based assay; format: functional, organism-based; conditions: time 5.0 day; outline: as §4
[18] = Intrinsic clearance in mouse liver microsomes assessed as parent compound at 1 uM after 60 mins in presence of NADPH by LC-MS analysis; format: ADME, Microsome
Outline: (§7)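 Mouse liver microsomes (0.5 mg/mL final protein) in 0.1 M phosphate, pH 7.4, with compound at 1 μM, 37 °C with shaking. Aliquots were quenched in cold acetonitrile and centrifuged; LC–MS gave parent peak area at 60 min relative to 0 min.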

[19] = Stability of compound in mouse liver microsomes assessed as parent compound remaining at 1 uM after 60 mins in presence of NADPH by LC-MS analysis; format: ADME, Microsome; conditions: 1 h; outline: as §7
Plasmodium falciparum [20] = assay: Antiplasmodial activity against chloroquine-sensitive Plasmodium falciparum 3D7 infected in human erythrocytes assessed as reduction in microbial growth after 72 hrs by SYBR green I staining based fluorescence assay; format: functional, organism-based; conditions: 3D7, Erythrocyte; outline: as §5
Plasmodium berghei [21] = assay: Antiplasmodial activity against Plasmodium berghei ANKA expressing luciferase infected in BALB/c mouse at 25 mg/kg, po for 4 days using monophosphate salt form of compound by Giemsa staining based microscopic analysis; format: functional, organism-based; conditions: time 4.0 day; outline: as §2
HepG2 = assay: Cytotoxicity against human HepG2 cells assessed as reduction in cell viability after 48 hrs by MTS assay; format: cell-based; conditions: HepG2, 48 h
Outline: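 HepG2 cells were seeded at 2250 per well and grown 24 h at 37 °C, 5% CO₂. Serial dilutions starting at 25 μM were added for a further 48 h. MTS was then added for 3 h at 37 °C and absorbance read at 490 nm. EC₅₀ came from nonlinear dose–response fits.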

[22] = Toxicity in BALB/c mouse infected with Plasmodium berghei ANKA expressing luciferase assessed as reduction in mobility at 25 to 100 mg/kg, po for 4 days measured up to 30 days; format: organism-based; conditions: in vivo, 96 h, dose 25-100 mg/kg, time 4 day; outline: as §2
[23] = Drug level in mouse liver microsomes treated with N1,N1-diethyl-N4-(6-methoxy-2-(4-nitrostyryl)quinolin-4-yl)pentane-1,4-diamine measured up to 60 mins by LC-MS analysis; format: ADME, Microsome; conditions: 1 h
Outline: (§8)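 Microsomal incubations: mouse liver microsomes at 0.5 mg/mL, 1 μM compound, pH 7.4 phosphate, 37 °C, NADPH-regenerating system. The metabolite mixture was analysed by LC–MS after 15, 30 and 60 min.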

[24] = Half life in mouse liver microsomes after 60 mins in presence of NADPH by LC-MS analysis; format: ADME, Microsome
[25] = Stability of compound in mouse liver microsomes assessed as parent compound remaining after 60 mins in presence of NADPH by LC-MS analysis; format: ADME, Microsome; conditions: read-out: Stabilty
[26] = Drug level in mouse liver microsomes treated with N1-(6-chloro-2-(4-fluorostyryl)quinolin-4-yl)-N2,N2-dimethylethane-1,2-diamine measured up to 60 mins by LC-MS analysis; format: ADME, Microsome; conditions: 1 h; outline: as §8
Plasmodium falciparum [27] = assay: Antiplasmodial activity against synchronized chloroquine-resistant Plasmodium falciparum Dd2 reduction in microbial growth at 50 nM treated with compound at 42 hrs post infection measured after 12 hrs by Giemsa staining-based microscopic analysis; format: functional, organism-based; outline: as §1
Plasmodium falciparum [28] = assay: Parasiticidal activity against chloroquine-resistant Plasmodium falciparum Dd2 infected in RBC assessed as reduction in parasitemia at 50 nM incubated for 6 to 48 hrs followed by compound washout and then incubated for 96 hrs by Giemsa staining based microscopic analysis; format: functional, organism-based; conditions: time hrs 6-48; outline: as §6
Plasmodium falciparum [29] = assay: Antiplasmodial activity against synchronized chloroquine-resistant Plasmodium falciparum Dd2 reduction in microbial growth at 50 nM treated with compound at 42 hrs post infection measured after 12 hrs by YOYO-1 staining-based flow cytometric analysis; format: functional, organism-based; outline: as §1
Plasmodium falciparum [30] = assay: Antiplasmodial activity against late trophozoite synchronized chloroquine-resistant Plasmodium falciparum Dd2 reduction in microbial growth at 6.6 nM measured after 12 hrs by Giemsa staining-based microscopic analysis; format: functional, organism-based; outline: as §1
Plasmodium falciparum [31] = assay: Parasiticidal activity against chloroquine-resistant Plasmodium falciparum Dd2 infected in RBC assessed as reduction in parasitemia at 6.6 nM incubated for 48 hrs followed by compound washout and then incubated for 96 hrs by Giemsa staining based microscopic analysis; format: functional, organism-based; outline: as §6
Plasmodium falciparum [32] = assay: Antiplasmodial activity against late trophozoite synchronized chloroquine-resistant Plasmodium falciparum Dd2 reduction in microbial growth at 6.6 nM measured after 12 hrs by YOYO-1 staining-based flow cytometric analysis; format: functional, organism-based; outline: as §1

## CN(C)CCNc1cc(/C=C/c2ccc(C(F)(F)F)cc2)nc2ccc(Cl)cc12
Plasmodium falciparum [1]
  Activity: Active
[2]
  Activity: Non-Toxic
Plasmodium falciparum [3]
  EC50: 394 nM
[4]
  selectivity ratio: 1030
Plasmodium falciparum [5]
  Activity: inactive
[6]
  Ratio EC50: 0.6
Hemozoin
  inhibition: inactive
Plasmodium falciparum [7]
  Activity: Active
[8]
  Activity: Non-Toxic
Plasmodium berghei [9]
  MSD: 30 days
Plasmodium falciparum [10]
  Activity: inactive
[11]
  Activity: Non-Toxic
Plasmodium berghei [12]
  Activity: Active
Plasmodium falciparum [13]
  EC50: 10.9 nM
Plasmodium falciparum [14]
  Activity: Active
Plasmodium falciparum [15]
  EC50: 472 nM
Plasmodium falciparum [16]
  Activity: Active
Plasmodium berghei [17]
  Activity: Active
[18]
  CLH: 13.3 µL/min/mg
[19]
  Stabilty: 67.1%
Plasmodium falciparum [20]
  EC50: 16.8 nM
Plasmodium berghei [21]
  Activity: Active
HepG2
  EC50: 11200 nM
[22]
  Activity: Non-Toxic

## CCNCCCC(C)Nc1cc(/C=C/c2ccc([N+](=O)[O-])cc2)nc2ccc(OC)cc12 (stereo not drawn)
[23]
  Drug uptake: Active

## CCN(CC)CCCC(C)Nc1cc(/C=C/c2ccc([N+](=O)[O-])cc2)nc2ccc(OC)cc12 (stereo not drawn)
[4]
  selectivity ratio: 105
[6]
  Ratio EC50: 0.6
Plasmodium falciparum [13]
  EC50: 67 nM
[24]
  half-life: 56.2 min
[18]
  CLH: 33.4 µL/min/mg
[19]
  Stabilty: 36.7%
[25]
  remaining at 1 h: 47.8%
Plasmodium falciparum [20]
  EC50: 119 nM
HepG2
  EC50: 7020 nM

## CNCCNc1cc(/C=C/c2ccc(F)cc2)nc2ccc(Cl)cc12
[26]
  Drug uptake: Active

## C[C@H]1[C@@H](O)O[C@@H]2O[C@@]3(C)CC[C@H]4[C@H](C)CC[C@@H]1[C@@]24OO3 [ARTENIMOL]
Plasmodium falciparum [3]
  EC50: 37.4 nM
Plasmodium falciparum [27]
  Activity: Active
Plasmodium falciparum [15]
  EC50: 17.4 nM
Plasmodium falciparum [28]
  Activity: Active
Plasmodium falciparum [29]
  Activity: Active

## O=C1C(O)=C([C@H]2CC[C@H](c3ccc(Cl)cc3)CC2)C(=O)c2ccccc21
Plasmodium falciparum [30]
  Activity: inactive
Plasmodium falciparum [31]
  Activity: Active
Plasmodium falciparum [32]
  Activity: inactive
